In the RNAGym collection of RNA variant scans (doi:10.1126/science.aae0568):
Fewer inactive variants are shown than the library holds.

B1: tRNA (parent)
chain: GUUCCGUUGGCGUAAUGGUAACGCGUCUCCCUCCUAAGGAGAAGACUGCGGGUUCGAGUCCCGUACGGAACG

Variants of: B1
Test: yeast fitness relative to wild type (ratio to wild type); higher = fitter; tRNA-Arg(CCU), competitive growth, 37 C, YPD
Summary of the method: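 A pool of Saccharomyces cerevisiae strains, each with a tRNA-Arg(CCU) gene variant at the native genomic locus, was competed in YPD at 37°C for 24 hours across six parallel replicates. The variants had been chemically synthesised at a 3% per-site mutation rate over 69 sites, and gene amplicons before and after competition were read by 100-nucleotide paired-end sequencing. Darwinian fitness relative to wild type rested on changes in genotype frequencies. Genotypes required ≥ 100 starting reads, and estimates < 0.5 were set to 0.5.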

First: A14C C24A C27G C46G A65G
Second: C4U G68C
The yeast fitness of the first is lower: no more than 0.5 for the first, 0.963 for the second.

Compared with G18C U19A A36U, U2G C24A A45G is higher in yeast fitness: no more than 0.5 for the first, 0.586 for the second.

First: A21U C62G
Second: U7A G23C C46G G51C U53A
The yeast fitness of the first is higher: 0.586 for the first, no more than 0.5 for the second.

Going from G50A C55G to A21U C30U A40C U59C C62U G67U, the yeast fitness rises from 0.514 to 0.554.

Compared with U16G C62U, C22U C24G C49G G56A is lower in yeast fitness: 0.853 for the first, no more than 0.5 for the second.

Compared with U2A C66G, C4G C55G is lower in yeast fitness: 0.715 for the first, 0.612 for the second.

C5U A21G G44C A57U C62U and A21C C24U A37C G39A C49G A69C cannot be ordered by yeast fitness: no more than 0.5 for the first, no more than 0.5 for the second.

A14C C24A G52A U53A A57C and C4U A15C C29G C30G A43C cannot be ordered by yeast fitness: 0.5 for the first, no more than 0.5 for the second.

First: G18A G44A
Second: U64A G68U
The yeast fitness of the first is lower: 0.637 for the first, 0.728 for the second.

Going from C4U U32G A40C to A20C G58C, the yeast fitness rises from 0.57 to 1.03.

First: A14C C31U A36U C55G
Second: G9C A42G
The yeast fitness of the first is lower: no more than 0.5 for the first, 0.673 for the second.

First: U26C C66A
Second: G6A C31G C61U
The yeast fitness of the first is higher: 0.631 for the first, no more than 0.5 for the second.

First: G25A C27U C34G
Second: C29U C33U A40G U47A
The yeast fitness of the first is higher: 0.748 for the first, no more than 0.5 for the second.

Going from C5U C34G A37U C49G G56A to U19A G50A, the yeast fitness rises from no more than 0.5 to 0.795.

Compared with C4A U35G, C30A G56U is higher in yeast fitness: 0.564 for the first, 0.831 for the second.

Going from C11U G38C G48A to C4G A57G C61U, the yeast fitness rises from 0.57 to 0.629.

First: U8A G12A G44A C60U G67C
Second: G25A A65U G68C
The yeast fitness of the first is lower: no more than 0.5 for the first, 0.657 for the second.

First: G17C A21G C27U C33G A42U
Second: C5A A20U C31G C61U C66U
The yeast fitness of the first is higher: 0.621 for the first, no more than 0.5 for the second.

First: C24A G51A C60U G67A
Second: G6C C34U
The yeast fitness of the first is lower: no more than 0.5 for the first, 0.648 for the second.

Compared with U19G C24A C34G, G10C A20G C24U G38C G56C is lower in yeast fitness: 0.75 for the first, 0.561 for the second.

Compared with C11A A57G A69U, G23U A69C is higher in yeast fitness: no more than 0.5 for the first, 0.695 for the second.

C5A G18C G50A and A15G C27G A36U G39C A69C cannot be ordered by yeast fitness: no more than 0.5 for the first, no more than 0.5 for the second.

First: A15C C30A G63A
Second: C29G U47A G48A
The yeast fitness of the first is lower: no more than 0.5 for the first, 0.553 for the second.

First: A15U A20G U28G C33U
Second: A21G A36U
The yeast fitness of the first is lower: no more than 0.5 for the first, 0.583 for the second.

Going from A36C G38C A45G to C11A G18A C46U, the yeast fitness rises from 0.585 to 0.61.

U28A U32C C49G G52A and U3A C5U C22G C34G A37G A65G cannot be ordered by yeast fitness: no more than 0.5 for the first, no more than 0.5 for the second.

First: A43G A45C G51A
Second: C22U U53A
The yeast fitness of the first is lower: no more than 0.5 for the first, 0.673 for the second.

Going from C33G C49A C55G G56C to G23C C27G C55G G56A G58A C66G A70U, the yeast fitness falls from 0.561 to no more than 0.5.

First: C34A C46U
Second: A36U A65G
The yeast fitness of the first is lower: 0.615 for the first, 0.673 for the second.

Compared with A42U G51C, C5G A14C C31G G56A A70U is lower in yeast fitness: 0.567 for the first, no more than 0.5 for the second.

First: G12A C49U C62A
Second: U3A A43U C66U
The yeast fitness of the first is lower: 0.625 for the first, 0.635 for the second.

C34G G41C A69U and C29G C33U G68A cannot be ordered by yeast fitness: no more than 0.5 for the first, no more than 0.5 for the second.

U2A G10A G17C U35C C55G and A15C C24A cannot be ordered by yeast fitness: no more than 0.5 for the first, no more than 0.5 for the second.

Going from C5U C29U G38C to U3C G12A G44C, the yeast fitness rises from no more than 0.5 to 0.546.

Going from A42C A69U to C5G A15U A20U A40C G67A, the yeast fitness falls from 0.927 to 0.538.

First: C11U U53C A57C
Second: C22G C30U A37G A43U
The yeast fitness of the first is lower: no more than 0.5 for the first, 0.549 for the second.

Compared with G17C G23A G25C C29G A36U G39A C46U C55U, C4G C5U C22G U64A is higher in yeast fitness: no more than 0.5 for the first, 0.542 for the second.

First: C49A U59A
Second: G17C G41A G56C
The yeast fitness of the first is higher: 0.681 for the first, 0.619 for the second.

C22G C33A A36C A43U C55G and C11A C24U G48A cannot be ordered by yeast fitness: no more than 0.5 for the first, no more than 0.5 for the second.

Going from G25A U28A A43U to U35A A43G, the yeast fitness falls from 0.835 to 0.624.

Compared with G25C G48A G63A A69G, A20G C24G C27U A40C is higher in yeast fitness: no more than 0.5 for the first, 0.532 for the second.

First: C4U A21G C22A C46A
Second: C29G C30U C46U G48A G56A C61U C62G
The yeast fitness of the first is higher: 0.563 for the first, no more than 0.5 for the second.

First: U3C U16C G44A A45U C60A
Second: G12A G63C
The yeast fitness of the first is lower: no more than 0.5 for the first, 0.704 for the second.

Compared with C5G A37G, G6A C27G A36C A42C is lower in yeast fitness: 0.805 for the first, 0.58 for the second.

U13A U28A G63A G67A and U8A C11A A36G C61G A69G cannot be ordered by yeast fitness: no more than 0.5 for the first, no more than 0.5 for the second.

Going from C5U G18A G44C to C5G C24U A45G, the yeast fitness rises from 0.638 to 0.799.

A37U A40C G51C C66A and G9C C22G C61A G63A cannot be ordered by yeast fitness: no more than 0.5 for the first, no more than 0.5 for the second.

Going from G10A C22U G56C A69U to G12C C29U G51A G56A G63C, the yeast fitness rises from no more than 0.5 to 0.574.

First: U32C A40G C62G G68A A69C
Second: G58C A69G
The yeast fitness of the first is lower: no more than 0.5 for the first, 0.961 for the second.

Compared with A21U C61U, C30U G56A A69C is lower in yeast fitness: 0.709 for the first, 0.566 for the second.

C29U C34U G41A G67A A70U and A14U A20U C49U cannot be ordered by yeast fitness: no more than 0.5 for the first, no more than 0.5 for the second.

First: U16A C24G C49G U53C
Second: C31A C60G
The yeast fitness of the first is lower: no more than 0.5 for the first, 0.516 for the second.

First: C11U C22U A70G
Second: U26A G41C A65G G67A
The yeast fitness of the first is higher: 0.644 for the first, no more than 0.5 for the second.

G17A C60G C61G and U2G C22A G56A U59G cannot be ordered by yeast fitness: no more than 0.5 for the first, no more than 0.5 for the second.

Going from C5G C22U C31G C60A to U3G U16A, the yeast fitness rises from no more than 0.5 to 0.938.

Compared with C11U U28C C29G C60A, U26A A65C is higher in yeast fitness: no more than 0.5 for the first, 0.946 for the second.

First: G6C U7A A21C A37C U47C A69C
Second: G48A U54A
The yeast fitness of the first is lower: no more than 0.5 for the first, 0.692 for the second.

Going from A36C G38A G58A to C5U U26G C33G G50C, the yeast fitness falls from 0.562 to no more than 0.5.

U3C U19C C34U U53C and A14G C29G A37G C46U C66G cannot be ordered by yeast fitness: no more than 0.5 for the first, no more than 0.5 for the second.

First: A65C A69C A70G
Second: G25A A69U
The yeast fitness of the first is lower: 0.554 for the first, 1.04 for the second.

U7A C11G C60A and C4U G10A C11G A20G C27G A65U cannot be ordered by yeast fitness: no more than 0.5 for the first, no more than 0.5 for the second.

Going from C11G G25A U32C G50A G51U U59A U64A to C31A A37G A65U, the yeast fitness rises from 0.628 to 0.629.

First: C27U C30A A42U A57U G63A A65C
Second: C24G U28C G50C
The yeast fitness of the first is higher: 0.597 for the first, no more than 0.5 for the second.

First: C24G G39C C60U A65U
Second: C5U U13C
The yeast fitness of the first is lower: no more than 0.5 for the first, 0.911 for the second.

Going from C5U C33G C61A C66U to A36C U53A, the yeast fitness rises from no more than 0.5 to 0.643.

First: C5A G39C C46A C60G
Second: U16A A20G C34U G56C
The yeast fitness of the first is lower: no more than 0.5 for the first, 0.509 for the second.

U7C U16G U28A C49G A57C G67U and C5G C22U U26G U32A U35A A69C cannot be ordered by yeast fitness: no more than 0.5 for the first, no more than 0.5 for the second.

First: G44C G52A
Second: A20G C22A A42G
The yeast fitness of the first is higher: 0.833 for the first, 0.557 for the second.

C5U A14C A21C U53G A57C and C31G A57U A69C A70G cannot be ordered by yeast fitness: no more than 0.5 for the first, no more than 0.5 for the second.

Going from U3G G17C A42U C62U to C11U U35C G44A, the yeast fitness rises from no more than 0.5 to 0.727.

Going from C5U C46U C60G to U2C C5A, the yeast fitness rises from no more than 0.5 to 0.845.

First: G6C A14G A20C
Second: G12C G25A C33G A37G A40C C49G G67C
The yeast fitness of the first is higher: 0.501 for the first, no more than 0.5 for the second.

Going from A21C A37C A69U to C11U U13A G25A U28A C31A A43C C60G C61G C62U, the yeast fitness rises from no more than 0.5 to 0.581.

Going from C62G C66G to C22G C62U, the yeast fitness rises from 0.553 to 0.879.

Compared with A57G G58A, G23C G38A C61U is lower in yeast fitness: 1.01 for the first, 0.578 for the second.

First: A40G U64A
Second: A42G G44C C49U A57C
The yeast fitness of the first is higher: 0.737 for the first, no more than 0.5 for the second.

First: C24U G52C
Second: A15C G17A G38C
The yeast fitness of the first is higher: 0.702 for the first, no more than 0.5 for the second.

G12C U47A G52C and U8A A20G C33A A57G cannot be ordered by yeast fitness: no more than 0.5 for the first, no more than 0.5 for the second.

Going from C11G G12A C31G A69C to C11G G38C C49A, the yeast fitness rises from no more than 0.5 to 0.583.

Compared with C30A A36G G67C, G51A C60U G68A is lower in yeast fitness: 0.537 for the first, no more than 0.5 for the second.

U3G A42G C62G and C4U A14C G39C cannot be ordered by yeast fitness: no more than 0.5 for the first, no more than 0.5 for the second.

First: C5U G18A U28A G56A C61G
Second: G18A A37G C61U
The yeast fitness of the first is higher: 0.626 for the first, no more than 0.5 for the second.

A14G U16G C24G U26C G50C A65U and A21U U54G cannot be ordered by yeast fitness: no more than 0.5 for the first, no more than 0.5 for the second.

For G9C A21C C29U, the yeast fitness was no more than 0.5.
